In ChEMBL document CHEMBL4304816, “A Novel Biphenyl-based Chemotype of Retinoid X Receptor Ligands Enables Subtype and Heterodimer Preferences” (ACS Med Chem Lett, 2019):
The source made the active and inactive calls. The calls are words filed in the database; no cut-off is given here.

Experiments:
Format in all cases: cell-based
[1] = biological target: T1, Retinoic acid receptor RXR-beta (Homo sapiens) (UniProt P28702); experiment: Agonist activity at Gal4-LBD fused RXRbeta (unknown origin) expressed in HEK293T cells at 10 uM after 14 to 16 hrs by dual-Glo luciferase assay
T1 sequence (whole entry): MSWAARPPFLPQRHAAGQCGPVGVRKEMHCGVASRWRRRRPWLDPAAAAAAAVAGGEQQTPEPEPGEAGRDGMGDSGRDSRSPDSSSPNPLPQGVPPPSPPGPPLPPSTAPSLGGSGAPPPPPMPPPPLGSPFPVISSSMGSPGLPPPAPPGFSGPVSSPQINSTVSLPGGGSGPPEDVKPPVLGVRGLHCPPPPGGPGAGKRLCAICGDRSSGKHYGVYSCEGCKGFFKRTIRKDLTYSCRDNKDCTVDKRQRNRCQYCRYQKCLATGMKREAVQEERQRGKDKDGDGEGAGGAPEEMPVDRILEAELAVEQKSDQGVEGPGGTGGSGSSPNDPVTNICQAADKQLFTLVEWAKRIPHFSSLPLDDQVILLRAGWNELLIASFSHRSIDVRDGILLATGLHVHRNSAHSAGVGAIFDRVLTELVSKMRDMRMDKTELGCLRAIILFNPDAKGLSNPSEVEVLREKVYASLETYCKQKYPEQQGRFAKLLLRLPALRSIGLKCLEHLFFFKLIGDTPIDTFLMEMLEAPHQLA

[2] = biological target: T2, Retinoic acid receptor RXR-alpha (Homo sapiens) (UniProt P19793); experiment: Agonist activity at Gal4-LBD fused RXRalpha (unknown origin) expressed in HEK293T cells at 10 uM after 14 to 16 hrs by dual-Glo luciferase assay
T2 sequence (whole entry): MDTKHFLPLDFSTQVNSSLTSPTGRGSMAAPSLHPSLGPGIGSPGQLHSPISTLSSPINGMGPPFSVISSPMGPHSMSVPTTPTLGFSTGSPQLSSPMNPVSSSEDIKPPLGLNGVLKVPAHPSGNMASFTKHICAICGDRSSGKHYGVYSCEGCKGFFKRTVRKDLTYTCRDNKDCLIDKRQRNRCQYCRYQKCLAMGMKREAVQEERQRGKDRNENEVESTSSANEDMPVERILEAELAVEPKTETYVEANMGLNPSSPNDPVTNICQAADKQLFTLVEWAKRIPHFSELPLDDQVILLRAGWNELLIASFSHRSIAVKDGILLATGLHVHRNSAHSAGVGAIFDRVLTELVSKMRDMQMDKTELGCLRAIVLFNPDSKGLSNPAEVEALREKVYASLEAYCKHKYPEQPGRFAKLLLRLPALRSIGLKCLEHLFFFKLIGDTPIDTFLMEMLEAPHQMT

[3] = biological target: T3, Retinoic acid receptor RXR-gamma (Homo sapiens) (UniProt P48443); experiment: Agonist activity at Gal4-LBD fused RXRgamma (unknown origin) expressed in HEK293T cells at 10 uM after 14 to 16 hrs by dual-Glo luciferase assay
T3 sequence (whole entry): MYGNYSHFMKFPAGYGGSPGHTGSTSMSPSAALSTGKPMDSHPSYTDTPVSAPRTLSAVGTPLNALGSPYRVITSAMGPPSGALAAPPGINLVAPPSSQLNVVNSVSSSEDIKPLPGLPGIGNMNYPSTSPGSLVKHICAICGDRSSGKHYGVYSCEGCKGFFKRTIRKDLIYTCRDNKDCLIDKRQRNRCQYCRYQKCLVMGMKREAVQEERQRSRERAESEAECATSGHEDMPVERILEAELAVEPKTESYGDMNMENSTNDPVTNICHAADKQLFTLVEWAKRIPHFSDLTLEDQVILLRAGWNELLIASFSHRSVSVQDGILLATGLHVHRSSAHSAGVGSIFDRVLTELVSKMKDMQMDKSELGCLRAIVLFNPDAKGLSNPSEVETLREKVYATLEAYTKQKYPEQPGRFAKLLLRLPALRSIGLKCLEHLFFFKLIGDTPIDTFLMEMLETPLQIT

[4] = biological target: T4, Retinoic acid receptor RXR-alpha (Homo sapiens, UniProt P19793); experiment: Agonist activity at Gal4-LBD fused RXRalpha (unknown origin) expressed in HEK293T cells after 14 to 16 hrs by dual-Glo luciferase assay
T4 sequence (P19793 whole entry): T2 sequence (whole entry)
In short: (§1)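 Gal4-hybrid RXRα/β/γ reporter gene assays in HEK293T cells. Fold activation is the maximal fold activation versus 0.1% DMSO.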

[5] = biological target: T5, Retinoic acid receptor RXR-beta (Homo sapiens, UniProt P28702); experiment: Agonist activity at Gal4-LBD fused RXRbeta (unknown origin) expressed in HEK293T cells after 14 to 16 hrs by dual-Glo luciferase assay; in short: as §1
T5 sequence (P28702 whole entry): T1 sequence (whole entry)

[6] = biological target: T1, Retinoic acid receptor RXR-beta (Homo sapiens); experiment: Agonist activity at Gal4-LBD fused RXRbeta (unknown origin) expressed in HEK293T cells assessed as fold activation after 14 to 16 hrs by dual-Glo luciferase assay relative to untreated control; in short: as §1
[7] = biological target: T3, Retinoic acid receptor RXR-gamma (Homo sapiens); experiment: Agonist activity at Gal4-LBD fused RXRgamma (unknown origin) expressed in HEK293T cells at 20 uM after 14 to 16 hrs by dual-Glo luciferase assay
[8] = biological target: T2, Retinoic acid receptor RXR-alpha (Homo sapiens); experiment: Agonist activity at Gal4-LBD fused RXRalpha (unknown origin) expressed in HEK293T cells assessed as fold activation after 14 to 16 hrs by dual-Glo luciferase assay relative to untreated control; in short: as §1
[9] = biological target: T3, Retinoic acid receptor RXR-gamma (Homo sapiens); experiment: Agonist activity at Gal4-LBD fused RXRgamma (unknown origin) expressed in HEK293T cells assessed as fold activation at 10 uM after 14 to 16 hrs by dual-Glo luciferase assay relative to untreated control; in short: as §1
[10] = biological target: T6, Retinoic acid receptor RXR-gamma (Homo sapiens, UniProt P48443); experiment: Agonist activity at Gal4-LBD fused RXRgamma (unknown origin) expressed in HEK293T cells after 14 to 16 hrs by dual-Glo luciferase assay; in short: as §1
T6 sequence (P48443 whole entry): T3 sequence (whole entry)

[11] = biological target: T2, Retinoic acid receptor RXR-alpha (Homo sapiens); experiment: Agonist activity at Gal4-LBD fused RXRalpha (unknown origin) expressed in HEK293T cells assessed as fold activation at 10 uM after 14 to 16 hrs by dual-Glo luciferase assay relative to untreated control; in short: as §1
[12] = biological target: T3, Retinoic acid receptor RXR-gamma (Homo sapiens); experiment: Agonist activity at Gal4-LBD fused RXRgamma (unknown origin) expressed in HEK293T cells assessed as fold activation after 14 to 16 hrs by dual-Glo luciferase assay relative to untreated control; in short: as §1
[13] = biological target: T1, Retinoic acid receptor RXR-beta (Homo sapiens); experiment: Agonist activity at Gal4-LBD fused RXRbeta (unknown origin) expressed in HEK293T cells assessed as fold activation at 10 uM after 14 to 16 hrs by dual-Glo luciferase assay relative to untreated control; in short: as §1
[14] = biological target: T2, Retinoic acid receptor RXR-alpha (Homo sapiens); experiment: Agonist activity at Gal4-LBD fused RXRalpha (unknown origin) expressed in HEK293T cells at 30 uM after 14 to 16 hrs by dual-Glo luciferase assay
[15] = biological target: T1, Retinoic acid receptor RXR-beta (Homo sapiens); experiment: Agonist activity at Gal4-LBD fused RXRbeta (unknown origin) expressed in HEK293T cells at 30 uM after 14 to 16 hrs by dual-Glo luciferase assay
[16] = biological target: T3, Retinoic acid receptor RXR-gamma (Homo sapiens); experiment: Agonist activity at Gal4-LBD fused RXRgamma (unknown origin) expressed in HEK293T cells at 30 uM after 14 to 16 hrs by dual-Glo luciferase assay
[17] = biological target: T2, Retinoic acid receptor RXR-alpha (Homo sapiens); experiment: Agonist activity at Gal4-LBD fused RXRalpha (unknown origin) expressed in HEK293T cells assessed as fold activation at 20 uM after 14 to 16 hrs by dual-Glo luciferase assay relative to untreated control; in short: as §1
[18] = biological target: T3, Retinoic acid receptor RXR-gamma (Homo sapiens); experiment: Agonist activity at Gal4-LBD fused RXRgamma (unknown origin) expressed in HEK293T cells assessed as fold activation at 20 uM after 14 to 16 hrs by dual-Glo luciferase assay relative to untreated control; in short: as §1
[19] = biological target: T1, Retinoic acid receptor RXR-beta (Homo sapiens); experiment: Agonist activity at Gal4-LBD fused RXRbeta (unknown origin) expressed in HEK293T cells assessed as fold activation at 20 uM after 14 to 16 hrs by dual-Glo luciferase assay relative to untreated control; in short: as §1
Homo sapiens [20] = organism: Homo sapiens; experiment: Agonist activity at full-length human PPARgamma/RXR expressed in HEK293T cells at 20 uM after 14 to 16 hrs by dual-glo luciferase reporter gene assay relative to untreated control
In short: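 RXR:PPARγ heterodimer reporter assay in HEK293T cells with test compound alone. Mean relative activation is taken versus 0.1% DMSO, from three independent experiments each run in duplicate.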

[21] = Agonist activity at full-length human RXR/LXR expressed in HEK293T cells at 20 uM after 14 to 16 hrs in presence of 1 uM T0901317 by dual-glo luciferase reporter gene assay relative to T0901317; conditions: HEK-293T, read-out: Activity
In short: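 Synergy format: the test compound was co-applied with the partner-receptor reference agonist at 1 μM, either T0901317 (RXR:LXR) or rosiglitazone (RXR:PPARγ). Relative synergistic activation was derived from three independent experiments, each in duplicate; mean reported.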

Homo sapiens [22] = organism: Homo sapiens; experiment: Agonist activity at full-length human PPARgamma/RXR expressed in HEK293T cells at 20 uM after 14 to 16 hrs in presence of 1 uM rosiglitazone by dual-glo luciferase reporter gene assay relative to rosiglitazone
In short: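 RXR:PPARγ heterodimer reporter assay run with reference PPARγ agonist rosiglitazone (1 μM) co-applied. Read-out is mean relative synergistic activation, from three independent experiments each run in duplicate.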

[23] = Agonist activity at full-length human RXR/LXR expressed in HEK293T cells at 20 uM after 14 to 16 hrs by dual-glo luciferase reporter gene assay relative to untreated control; conditions: HEK-293T, read-out: Activity
In short: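 RXR:LXR or RXR:PPARγ heterodimer reporter assay with test compound alone. Activation expressed relative to 0.1% DMSO vehicle. Three independent experiments, each in duplicate; mean reported.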

[24] = biological target: T1, Retinoic acid receptor RXR-beta (Homo sapiens); experiment: Agonist activity at Gal4-LBD fused RXRbeta (unknown origin) expressed in HEK293T cells assessed as fold activation at 30 uM after 14 to 16 hrs by dual-Glo luciferase assay relative to untreated control; in short: as §1
[25] = biological target: T3, Retinoic acid receptor RXR-gamma (Homo sapiens); experiment: Agonist activity at Gal4-LBD fused RXRgamma (unknown origin) expressed in HEK293T cells assessed as fold activation at 30 uM after 14 to 16 hrs by dual-Glo luciferase assay relative to untreated control; in short: as §1
[26] = biological target: T2, Retinoic acid receptor RXR-alpha (Homo sapiens); experiment: Agonist activity at Gal4-LBD fused RXRalpha (unknown origin) expressed in HEK293T cells assessed as fold activation at 30 uM after 14 to 16 hrs by dual-Glo luciferase assay relative to untreated control; in short: as §1

SMILES | Activity [3] | EC50 [4] [µM] | EC50 [5] [µM] | fold change (FC) [6] | fold change (FC) [8] | EC50 [10] [µM] | Activity [16] | also measured
CC(C)(C)c1cc(-c2ccc(C(=O)O)nc2)cc(C(C)(C)C)c1 | inactive | – | – | – | – | – | – | Activity [1]: inactive; Activity [2]: inactive
CC(C)Oc1cccc(-c2ccc(C(=O)O)cc2)c1 | – | 10.6 | 13.4 | 19 | 18 | – | – | Activity [7]: inactive
O=C(O)c1ccc(-c2cc(C(F)(F)F)cc(C(F)(F)F)c2)cc1 | – | 3.1 | 3.7 | 122 | 50 | 12.5 | – | fold change (FC) [9]: 10; fold change (FC) [11]: 48; fold change (FC) [12]: 25; fold change (FC) [13]: 120
CC(C)c1cccc(-c2ccc(C(=O)O)cc2)c1 | – | 14.3 | 16.2 | 65 | 28 | 11.6 | – | fold change (FC) [12]: 2.7
COc1cccc(-c2ccc(C(=O)O)cc2)c1 | – | – | – | – | – | – | inactive | Activity [14]: inactive; Activity [15]: inactive
CC(C)(C)c1cc(-c2ccc(C(=O)O)cn2)cc(C(C)(C)C)c1 | inactive | – | – | – | – | – | – | Activity [1]: inactive; Activity [2]: inactive
CC(C)(C)c1cc(-c2cccc(C(=O)O)c2)cc(C(C)(C)C)c1 | inactive | 3.7 | 3.1 | 84 | 31 | – | – | fold change (FC) [9]: 4; fold change (FC) [11]: 32; fold change (FC) [13]: 82
O=C(O)c1ccc(-c2cc(Cl)cc(Cl)c2)cc1 | – | 9.3 | 13 | 68 | 38 | > 30 | – | fold change (FC) [17]: 33; fold change (FC) [18]: 3; fold change (FC) [19]: 60
Cc1cc(-c2cc(C(F)(F)F)cc(C(F)(F)F)c2)ccc1C(=O)O | – | 9.1 | 8.9 | – | – | – | inactive | Activity (Homo sapiens [20]): 84%; activity at 20 µM [21]: 71%; Activity (Homo sapiens [22]): 46%; activity at 20 µM [23]: 71%
Cc1cc(C)cc(-c2ccc(C(=O)O)cc2)c1 | – | 9.6 | 18.6 | 97 | 26 | – | inactive | fold change (FC) [24]: 74; fold change (FC) [25]: 2; fold change (FC) [26]: 25
